# Experimental data collected from several papers.
# Target: Cyclin-dependent kinase 14 (CDK14, Homo sapiens, UniProt O94921)
SMILES,read-out,method,concentration,remaining binding
C[C@@H]1CCN(c2nccc(-c3cnn4ncccc34)n2)C1,binding,,1 µM,100%
CCOC(=O)c1cc2cc(-c3cc(C(=O)NCc4ccc(C(=O)O)cc4)nn3C)ccc2[nH]1,cell-free assay,competition with immobilised ligand,0.1 µM,100%
FC(F)(F)Oc1cccc(-c2cnc3ccc(-c4ccncc4)nn23)c1,cell-free assay,competition with immobilised ligand,5 µM,68%
O=C(NCC1CCOCC1)c1n[nH]cc1NC(=O)c1c(F)cccc1F,binding,competition with immobilised ligand,1 µM,79%
CCN1CCN(Cc2ccc(C(=O)Nc3ccc(C)c(Oc4ccc5c(c4)CC(=O)N5)c3)cc2C(F)(F)F)CC1,binding,competition with immobilised ligand,1 µM,100%
COc1cnc(Nc2cccc(S(N)(=O)=O)c2)nc1N1CCN(c2ccccc2)C(=O)C1,binding,competition with immobilised ligand,1 µM,100%
COc1ncc2cc3ccccc3nc2c1C#N,cell-free assay,competition with immobilised ligand,5 µM,99%
CN(CCCC(F)(F)F)c1nccc(-c2cnn3ncccc23)n1,binding,,1 µM,93%
Cc1cc(NC(=O)c2cccc(S(F)(F)(F)(F)F)c2)cc(-n2ccn3nc(-c4cccnc4)cc23)c1,cell-free assay,competition with immobilised ligand,1 µM,93.8%
Nc1ncc2c(n1)-c1c([nH]c3ccc(C#CC4CC4)cc13)CCCC2,binding,competition with immobilised ligand,1 µM,88%
N[C@H]1CCN(c2nccc(-c3cnn4ncccc34)n2)C1,binding,,1 µM,100%
CNCc1ccccc1-c1csc([C@H](C)Nc2nc(C)nc3cc(OC)c(OC)cc23)c1,cell-free assay,competition with immobilised ligand,1 µM,100%
c1cncc(-c2cccc(Nc3nccc(NC4CCCCC4)n3)c2)c1,binding,competition with immobilised ligand,10 µM,90%
Cc1nc(C2CCN(C(=O)c3ccc(OC(F)(F)F)cc3N)CC2)c2ncc(N3CCN(C)CC3)cc2n1,cell-free assay,competition with immobilised ligand,1 µM,100%
O=C(NCCCN1CCOCC1)c1ccc(Nc2nccc(-c3cc4ccccc4s3)n2)cc1,binding,competition with immobilised ligand,1 µM,100%
F[C@@H]1CCN(c2nccc(-c3cnn4ncccc34)n2)C1,binding,,1 µM,100%
O=C(Nc1cnc(Oc2ccc(F)cc2)nc1)N1CCc2ncccc2[C@@H]1c1ccc(F)cc1,cell-free assay,competition with immobilised ligand,1 µM,100%
Cc1cnn2ncc(-c3ccnc(N(C)C)n3)c2c1,binding,,1 µM,91%
O=C(c1ccc(Nc2nccc(-c3cc4ccccc4s3)n2)cc1)N1CCC(N2CCCC2)CC1,binding,competition with immobilised ligand,1 µM,100%
